These results are taken from PMC4836853 (Arteriosclerosis, thrombosis, and vascular biology, 2016).

The Cmax is the highest concentration seen after dosing. As usually defined, the Vd is the apparent volume that relates the amount in the body to the concentration in plasma or blood. Usually half-life stands for how long it takes for the measured level to halve. Low readings indicate fast loss, high ones slow loss.

Series [1] can be described thus: Pharmacokinetics of PZ-128 in plasma and urine after 1 to 2 hours iv infusion. Format: in vivo, human.
Series [2] is described as follows: Safety, tolerability and hemostasis parameters in phase 1 subjects. Format: in vivo, human. Summed up: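 Single ascending IV doses went to subjects with CAD or multiple CAD risk factors. Cohorts of 0.01–2 mg/kg received 1-h infusions; a final 0.5 mg/kg cohort received a 2-h infusion after antiallergic premedication. Assessments were at baseline, 0.5, 1, 2, 6 and 24 h, and 7–10 days. APTT, INR, ACT and bleeding time were regressed on dose using repeated-measures mixed-effects models with Bonferroni post hoc correction.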

Series [3] has as its target T1, PAR1 (Homo sapiens, UniProt P25116).
T1 sequence (P25116 22-425): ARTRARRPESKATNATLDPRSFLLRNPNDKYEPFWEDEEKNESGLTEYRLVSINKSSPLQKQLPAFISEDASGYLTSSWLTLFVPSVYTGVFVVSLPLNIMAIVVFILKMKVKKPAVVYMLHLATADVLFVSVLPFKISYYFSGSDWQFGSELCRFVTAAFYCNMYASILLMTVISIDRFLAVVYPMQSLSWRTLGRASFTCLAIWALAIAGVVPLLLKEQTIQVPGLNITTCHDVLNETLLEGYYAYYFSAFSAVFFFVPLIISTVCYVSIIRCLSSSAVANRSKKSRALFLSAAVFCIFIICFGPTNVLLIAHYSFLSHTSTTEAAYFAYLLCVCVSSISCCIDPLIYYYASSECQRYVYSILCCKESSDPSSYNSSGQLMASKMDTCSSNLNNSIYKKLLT
Nature of the series: Ex vivo platelet aggregation to PAR1 agonist SFLLRN. Format: in vivo. Particulars: for inhibition at 2 mg/kg: read-out: inhibition of final aggregation to 8 μmol/L SFLLRN, 2 mg/kg.

Series [4] concerns the target T1, PAR1. The note with it: cited from earlier work.
The target of series [5] is T1, PAR1. Particulars: cited from earlier work. The source holds these as a separate data set.

Entries after “also recorded” stand apart in the source; their conditions may differ. Read-outs that look alike come from different tables or passages of the source. Peptide text beside a SMILES is read from it. * marks the point of attachment. Palmitoyl = CCCCCCCCCCCCCCCC(=O)*

As to `CCCCCCCCCCCCCCCC(=O)N[C@@H](CCCCN)C(=O)N[C@@H](CCCCN)C(=O)N[C@@H](CO)C(=O)N[C@@H](CCCNC(=N)N)C(=O)N[C@@H](C)C(=O)N[C@@H](CC(C)C)C(=O)N[C@@H](Cc1ccccc1)C(N)=O` [PZ-128] (Palmitoyl-KKSRALF-NH2), the “drug in plasma at 24 to 192 hours” value in series [1] (all subjects) is “undetectable; also recorded: no detectable drug”. For the same molecule, the PZ-128 in urine entry in series [1] (any time point, all subjects) was “nondetectable; also recorded: little or no PZ-128 detected; also recorded: not renally cleared”. In series [1] (human, plasma, intravenous), this molecule came in with a Cmax of 4700 to 21500 nM and a Vd of 0.11 to 0.17 L/kg. This molecule showed a Cmax in series [1] (human, plasma, intravenous, 0.5 mg/kg) of 1800 to 2700 nM. Moreover, in series [1] (human, plasma, iv), the half-life is 1.3 to 1.8 h and the level at time molar lay within 1000 to 3000 nM. The level at time molar at 6 h in series [1] (human, plasma, iv, 0.5 mg/kg) was below 500 nM. Further, the “peak plasma drug levels, 2-mg/kg versus 1-mg/kg cohort” value in series [1] (in vivo) was found to be 2 fold. The “tolerability / allergic response” value in series [2] (0.5 mg/kg, 2-hour infusion, antiallergic premedication) is on record as “none of these subjects had an allergic response; also recorded: appeared to be well tolerated”. For the same molecule, in series [2] (0.01-, 0.03-, 0.1-, and 0.3-mg/kg, 1-hour intravenous infusion), the tolerability result is recorded as “well tolerated”. Further, in series [2] (0.5–2 mg/kg), the “transient tingling or numb sensation in the skin” value is given as “commonly reported”. In addition, in series [2] (2-mg/kg dose over the 1-hour infusion), the “subjects with no hemodynamic effects” value turned out to be 50%. In addition, in series [2] (any dose), the “effects on coagulation, hemostasis parameters, or bleeding” value is recorded as “No significant effects” and the “heart rate, ECG parameters (RR, PR, QRS, QT, QTc, QTd) or pulmonary function” value is “no significant changes”. The “most important adverse event” value in series [2] (highest doses (1–2 mg/kg), 1-hour infusion) is listed as “acute allergic reactions”. In addition, the “clinical chemistry, hematology, urinalysis” value in series [2] (human, in vivo) was “not significantly affected”. In addition, in series [3] (1 to 2-hour time points), the inhibition at 2 mg/kg lay within 96 to 98%. For the same molecule, the inhibition at 2 mg/kg in series [3] (6 to 192-hour time points) was in the range of 15 to 21%. Moreover, the inhibition at 0.3 mg/kg in series [3] (read-out: mean inhibition of platelet aggregation (final), 8 μmol/L SFLLRN, 0.3 mg/kg, 30 minutes to 6 hours) is 20 to 40%. The inhibition at 0.5 mg/kg in series [3] (read-out: mean inhibition of platelet aggregation (final), 8 μmol/L SFLLRN, 0.5 mg/kg, 30 minutes to 6 hours) is 40 to 60%.
For `CCOC(=O)N[C@@H]1CC[C@@H]2[C@@H](C1)C[C@H]1C(=O)O[C@H](C)[C@H]1[C@H]2/C=C/c1ccc(-c2cccc(F)c2)cn1` [Vorapaxar, vorapaxar], the “inhibition of SFLLRN-induced aggregation at 2 hours” value in series [4] (40-mg loading dose (≈0.4 mg/kg)) is given as at least 80%. For the same molecule, the “inhibition of SFLLRN-induced aggregation at 30 minutes” value in series [4] (40-mg oral loading dose) is on record as “no appreciable inhibition”.
Take `CCOc1cc2c(c(F)c1OCC)C(=N)N(CC(=O)c1cc(N3CCOCC3)c(OC)c(C(C)(C)C)c1)C2` [atopaxar]: in series [5] (LANCELOT-ACS subjects), the “time to maximal platelet inhibition after the loading dose” value was 6 h. For the same molecule, the QTc interval entry in series [5] (higher dose levels) is “prolongation of the QTc interval was observed in some individuals”.
